About 1,300 (0.45%) of roughly 290,000 compounds were called active. The list comes from a sample in which actives are over-represented; it also holds similar structures and randomly drawn compounds. Unmarked numbers belong to inactive results.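 How the source made its calls: active means inhibition above the mean plus 3 SD of all compounds in the same screening run (cut at about 4.5% in these data); inactive means the rest.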
Tested on: metallo-beta-lactamase IMP-1 (Pseudomonas aeruginosa)
Experiment: inhibition of IMP-1 nitrocefin hydrolysis – biochemical, epi-absorbance readout, Pseudomonas aeruginosa enzyme, primary screen (AID 1556)
Details: purified IMP-1, nitrocefin hydrolysis, epi-absorbance fluorescence; at 5.6 µM; stronger effect = higher value
Method in brief: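 assay system = purified recombinant IMP-1 metallo-beta-lactamase enzyme | schedule = 15 min preincubation plus 25 min reaction at 25 °C | signal = Epi-absorbance fluorescence, 480 nm excitation, 530 nm emission | read-out basis = percent inhibition from optical density relative to buffer-blank wells | controls = IMP-1 with DMSO as 0%, enzyme-free DMSO as 100%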

Compound | inhibition
CCCCc1ccc(NC(=O)NCc2cccnc2)cc1 | -2.87%
CCCc1cc(C(=O)Nc2ccc(C(=O)OC)cc2)cs1 | -3.3%
N#Cc1cccc(CN2CCC(=O)N(CCO)CC2)c1 | -1.5%
CCCOC1CCCN(C(=O)c2cc(COc3cncc(Cl)c3)on2)C1 (centres undefined) | -0.48%
Cc1ccc(Cn2cc(C(=O)NN)c(=O)c3ccc(F)cc32)cc1 | -2.47%
Cc1nccc(-c2ccc(-n3c(C)ccc3C)cc2)n1 | -1.5%
O=C(N/N=C/c1coc2ccccc2c1=O)c1cc2ccccc2o1 | -0.92%
NC(=O)c1ccc(NC(=O)COC(=O)c2c3c(nc4ccccc24)/C(=C\c2ccc4c(c2)OCO4)CCC3)cc1 | 19.6% (active)
CCCN(CCC)c1nc2c(C)cccn2c(=O)c1/C=C1/SC(=S)N(Cc2ccco2)C1=O | 7.59% (active)
CC1(C)CC(=O)CC2(C1)NCC(c1ccccc1Cl)c1c2[nH]c2ccccc12 (centres undefined) | -5.43%
Cc1ccc(CN2CCCOCCS2(=O)=O)cc1 | -1.66%
COc1ccc(NC(=O)CN2C(=O)COc3ccc(S(=O)(=O)N4CCOCC4)cc32)cc1 | -3.61%
Cc1sc2ncn(CC(=O)NCCCC(=O)N(C)Cc3ccccc3)c(=O)c2c1C | -3.46%
CCC(=C/c1sc2ccc3ccccc3c2[n+]1C)/C=C1\Sc2ccc3ccccc3c2N1C | 17.3% (active)
O=C(COC(=O)c1ccc(N2CCCC2=O)cc1)c1ccc(OC(F)F)cc1 | -0.84%
CC(NC(=O)CCCC1CCCCC1)c1ccc(S(N)(=O)=O)cc1 (centres undefined) | -1.72%
C=CCNC(=O)COc1coc(CN2CCN(Cc3ccccc3)CC2)cc1=O | 2.52%
Cc1cccc(C)c1NC(=O)N1CC=C(n2c(=O)[nH]c3ccccc32)CC1 | -4.93%
CC(=O)c1ccc(-c2ccc(Cn3c(C)nc4cc(N)c(C)nc43)cc2)cc1 | -0.56%
COc1ccccc1-c1sc2ccccc2c1-c1ccc(C(C)=O)cc1 | 1.15%

Compound | inhibition
COc1ccc(/C=C(\C#N)c2c[nH]c3ccccc23)cc1 | -0.02%
COCc1c(C(=O)N/N=C\c2cccnc2)nnn1-c1nonc1N | -2.01%
CCCc1cc(=O)oc2c(C)c(OCC(=O)NCc3ccccn3)ccc12 | -4.36%
CCCCCCC(O)(CCN1CCCCC1)c1ccccc1 (centres undefined) | -1.94%
Cc1oc2c(F)c(F)c(F)c(F)c2c1S(=O)(=O)Nc1cccc(C(F)(F)F)c1 | -0.74%
Cc1cc2occ(CC(=O)NNC(=O)c3ccccc3F)c2cc1C | 7.82% (active)
COc1ccccc1C(=O)NNC(=O)CCN1C(=O)/C(=C\c2ccccc2)SC1=S | -0.96%
Oc1c(Cl)cc(Cl)cc1/C=N/c1ncn[nH]1 | 11.9% (active)
COc1ccc(C(O)(C2CCCCC2)C(CN2CCCC2)c2ccccc2)cc1 (centres undefined) | -0.93%
Cc1ccccc1NC(=O)Cn1cc(C(=O)C2CC2)c2ccccc21 | -0.7%
C=CCN1CCN(C(=O)CCCc2ccccc2)CC1 | -0.18%
N#Cc1c(Cl)nc(-c2cccnc2)nc1-c1ccccc1 | 9.55% (active)
Cc1cccn2c(=O)c(/C=C3\SC(=S)N(CC(C)C)C3=O)c(NCCCOC(C)C)nc12 | -1.23%
CC1=C(C(=O)OC2CCCCC2)C(c2ccccc2F)NC(=O)N1 (centres undefined) | -2.31%
O=C(CSc1nnnn1-c1ccc(O)cc1)N1N=C(c2ccc3ccccc3c2)CC1c1ccccc1 (centres undefined) | -2.75%
O=C(NCc1ccncc1)C(=O)NCC1OCCN1S(=O)(=O)c1ccc(Br)cc1 (centres undefined) | -1.07%
CC1=C(C(=O)OCC2CCCCC2)C(c2ccc(F)cc2)NC(=O)N1 (centres undefined) | 28.3% (active)
CCOc1cccc(NC(=O)C2CCCN(S(=O)(=O)c3ccc(OC)cc3)C2)c1 (centres undefined) | 0.1%
CCc1ccccc1N(CC(=O)NCC1CCCO1)C(=O)CCC(=O)Nc1nccs1 (centres undefined) | -4.39%
O=C(Nc1ccccc1Cc1ccccc1)c1ccc2c(c1)SC1=NS(=O)(=O)CCN12 | -3.52%

Compound | inhibition
O=C(CN1CCOc2ccccc21)N1CCC(Cc2ccccc2)CC1 | -0.27%
Cc1cc(/C=C2\SC(=O)N(C)C2=O)c(C)n1-c1cccc(C(=O)O)c1 | -1.7%
O=C(NCCCc1ccccc1)C(=O)NCC1OCCN1S(=O)(=O)c1ccccc1 (centres undefined) | -6.52%
CC(C)OCCCNC(=O)C1CC(=O)N(C2CCCCCCC2)C1 (centres undefined) | -4.36%
Cc1nn(C)cc1N1C(=O)c2cccc3c(N)ccc(c23)C1=O | 22.2% (active)
Cc1cc(C)c2c3c(sc2n1)C(c1ccccc1)C(C#N)=C(N)O3 (centres undefined) | -3.3%
CCOCCCNC(=S)Nc1ccc2nc(N3CCN(CC)CC3)cc(C)c2c1 | -2%
CCOC(=O)CC1C(=O)NCCN1c1nc2c(C)cccn2c(=O)c1/C=C1\SC(=S)N(C(C)CC)C1=O (centres undefined) | -2.03%
COc1ccc(Br)cc1/C=N/n1c(C)nnc1C | -3.22%
O=C(COC(=O)c1c2c(nc3ccccc13)/C(=C\c1cccs1)CCC2)Nc1ccccc1Cl | -3.13%
Cc1ccc(Oc2nc(-c3ccccn3)nc3ccccc23)cc1 | -3.21%
Cn1ccc(=Nc2ccc(NC(=O)c3ccc(N=c4ccn(C)c5ccc([N+](=O)[O-])cc45)cc3)cc2)cc1 | 14.8% (active)
Cc1nc(CN(C)C(=O)CC2C(=O)NCCN2Cc2ccc(F)cc2)cs1 (centres undefined) | -2.3%
CCCCCCC(=O)Nc1nc(C)c(-c2csc(Nc3cc(Cl)ccc3OC)n2)s1 | -2.05%
COc1cccc(NC(=O)Cn2c3ccccc3c3nc4n(c(=O)c32)CCS4)c1 | -2.36%
FC(F)(F)C1CCCN(c2nsc3ccccc23)C1 (centres undefined) | -3.15%
COc1ccc(Cl)cc1NC(=O)CCS(=O)(=O)c1ccc(Br)cc1 | 9.04% (active)
CCNS(=O)(=O)c1ccc(NC(=O)Nc2cccc(OC)c2)cc1 | -2.27%
Nc1nc(-c2ccccc2)cc(-c2ccccc2)n1 | -4.04%
